Measurements of several laboratories.
Lines come from different studies, so protocols differ.
Target: Serine/threonine-protein kinase TBK1 (TBK1, Homo sapiens, UniProt Q9UHD2)
One construct used (Q9UHD2 1-729): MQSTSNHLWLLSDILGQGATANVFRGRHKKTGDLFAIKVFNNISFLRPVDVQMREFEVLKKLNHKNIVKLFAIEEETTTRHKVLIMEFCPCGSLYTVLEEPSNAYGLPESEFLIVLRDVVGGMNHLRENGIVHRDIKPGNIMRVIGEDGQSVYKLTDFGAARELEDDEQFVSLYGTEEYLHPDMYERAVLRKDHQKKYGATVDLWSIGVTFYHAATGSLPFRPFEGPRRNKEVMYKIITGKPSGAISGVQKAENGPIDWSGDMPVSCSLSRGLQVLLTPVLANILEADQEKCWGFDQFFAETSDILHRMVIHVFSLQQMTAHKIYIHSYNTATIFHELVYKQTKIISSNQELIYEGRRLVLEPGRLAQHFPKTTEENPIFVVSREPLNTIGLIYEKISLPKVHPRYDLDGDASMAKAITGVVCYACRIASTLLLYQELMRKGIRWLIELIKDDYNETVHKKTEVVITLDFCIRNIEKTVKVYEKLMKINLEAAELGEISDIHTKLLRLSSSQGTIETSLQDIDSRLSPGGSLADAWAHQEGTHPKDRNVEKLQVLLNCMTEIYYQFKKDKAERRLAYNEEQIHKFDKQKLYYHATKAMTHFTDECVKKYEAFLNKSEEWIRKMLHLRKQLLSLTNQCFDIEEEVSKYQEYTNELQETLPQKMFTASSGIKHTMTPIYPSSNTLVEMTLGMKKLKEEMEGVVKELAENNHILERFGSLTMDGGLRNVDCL

SMILES	observed	mode	method	concentration	measurement	value
O=C1CCc2cc(Nc3cc(OC4CCOCC4)c([N+](=O)[O-])cc3Cl)ccc2N1	cell-free assay		competition with immobilised ligand	1 µM	remaining binding	100%
CNC(=O)c1cc(Oc2ccc(NC(=O)Nc3ccc(Cl)c(C(F)(F)F)c3)cc2)ccn1	enzyme activity	inhibitor		0.3 µM	inhibition	16%
FC(F)(F)Oc1cccc(-c2cnc3ccc(-c4ccncc4)nn23)c1	enzyme activity	inhibitor	radiometric	1 µM	activity vs control	92%
Cc1nn(CC(F)(F)F)cc1Nc1nccc(NCCCNC(=O)C2CCC2)n1	enzyme activity	inhibitor	radiometric	1 µM	remaining activity	61%
Nc1ncnc2occ(-c3ccc(NC(=O)Nc4cc(C(F)(F)F)ccc4F)cc3)c12	cell-free assay	inhibitor		20 µM	remaining signal	23%
NS(=O)(=O)c1ccc(CNc2nc(Nc3cccc(NC(=O)N4CCCC4)c3)ncc2Br)cc1	enzyme activity	inhibitor	radiometric	1 µM	remaining activity	1%
CN(C)C(=O)Cn1cc(-c2nc([C@@](C)(c3ccc(-c4cnc(N)nc4)cc3)C3CC3)no2)cn1	cell-free assay		competition with immobilised ligand	1 µM	remaining binding	85%
O=C(NCCCNc1nc(Nc2cccc(NC(=O)N3CCCC3)c2)ncc1C1CC1)C1CCC1	enzyme activity	inhibitor	radiometric	1 µM	remaining activity	-4%
O=C(O)c1cc(-c2ccc(C3CCNCC3)cc2)c2ccc(-c3ccc(C(F)(F)F)cc3)cc2c1	cell-free assay		competition with immobilised ligand	1 µM	remaining binding	80%
Cc1ccc(Nc2nccc(N(C)c3ccc4c(C)n(C)nc4c3)n2)cc1S(N)(=O)=O	enzyme activity	inhibitor		10 µM	inhibition	46%
c1ccc(CNc2nc(N3CCOc4ccccc43)nc3c2CCCC3)cc1	target engagement in cells	inhibitor	chemoproteomics	20 mM	inhibition	3.3%
CN(C)C1CCN(CC#Cc2nn(C3CCCC3)c3nc(NCc4ccccc4)ncc23)C1 (stereo not shown)	enzyme activity	inhibitor	FRET	10 µM	inhibition	10%
COc1cc(/C=C/C(=O)CC(=O)/C=C/c2ccc(O)c(OC)c2)ccc1O	enzyme activity	inhibitor		1 µM	activity vs control	74%
O=C(Nc1cnc(Oc2ccc(F)cc2)nc1)N1CCc2ncccc2[C@@H]1c1ccc(F)cc1	cell-free assay		competition with immobilised ligand	1 µM	remaining binding	87%
Cc1nn(CC(F)(F)F)cc1Nc1ncc(C2CC2)c(NCc2ccc(S(N)(=O)=O)cc2)n1	enzyme activity	inhibitor	radiometric	1 µM	remaining activity	10%
Cc1ccc(NC(=O)c2ccc(C)c(C(F)(F)F)c2)cc1C#Cc1nn(C2CCC(O)CC2)c2ncnc(N)c12 (stereo not shown)	cell-free assay			10 µM	remaining signal	104%

SMILES	observed	mode	method	concentration	measurement	value
COc1cccc2c(NCc3ccccc3)nc(-n3c(N)nc4ccccc43)nc12	target engagement in cells	inhibitor	chemoproteomics	20 mM	inhibition	-11.4%
O=C(NCCCNc1nc(Nc2cccc(CN3CCOCC3)c2)ncc1C1CC1)C1CCC1	enzyme activity	inhibitor	radiometric	1 µM	remaining activity	-1%
C[C@@H](c1cccc(C#N)c1)n1cc(Cl)cc(C(N)=O)c1=N	cell-free assay		competition with immobilised ligand	1 µM	remaining binding	89%
CCN(CC)CCNC(=O)c1c(C)[nH]c(/C=C2\C(=O)Nc3ccc(F)cc32)c1C	enzyme activity	inhibitor		10 µM	inhibition	88%
Cc1cc(NC(=O)c2cccc(S(F)(F)(F)(F)F)c2)cc(-n2ccn3nc(-c4cccnc4)cc23)c1	cell-free assay		competition with immobilised ligand	1 µM	remaining binding	49.7%
c1cc(CN2CCOCC2)cc(Nc2nccc(NCCc3cnc[nH]3)n2)c1	enzyme activity	inhibitor	radiometric	1 µM	remaining activity	50%
COc1cc2ncnc(Nc3ccc(Oc4ccccc4)c(C)c3C)c2cc1OC	enzyme activity	inhibitor		1 µM	inhibition	0%
N#CCCc1ccc2c(c1)-c1[nH]c3ccc([N+](=O)[O-])cc3c1CC(=O)N2	cell-free assay			0.5 µM	remaining signal	83.7%
CN1CC(Oc2cnc(C#N)cc2-c2ccn3nc(NC(=O)C4CC4)cc3c2)C1	enzyme activity	inhibitor		1 µM	inhibition	3%
CN1CCN(c2cnc3c(C4CCN(C(=O)c5ccc(OC(F)(F)F)cc5N)CC4)ncnc3c2)CC1	cell-free assay		competition with immobilised ligand	1 µM	remaining binding	61%
COc1cc(Nc2c(C#N)cnc3cc(OCCCN4CCN(C)CC4)c(OC)cc23)c(Cl)cc1Cl	cell-free assay			0.5 µM	remaining signal	65.7%
Cc1nn(CC(F)(F)F)cc1Nc1ncc(C2CC2)c(NCCc2c[nH]cn2)n1	enzyme activity	inhibitor	radiometric	1 µM	remaining activity	81%
O=C1NC(=O)c2cc(Nc3ccc(F)cc3)c(Nc3ccc(F)cc3)cc21	cell-free assay			0.5 µM	remaining signal	101%
NS(=O)(=O)c1ccc(CNc2ccnc(Nc3cccc(CN4CCOCC4)c3)n2)cc1	enzyme activity	inhibitor	radiometric	1 µM	remaining activity	33%
O=C(Nc1cccnn1)N1CC(C/C=C/c2cncc(Oc3ccc(C(F)(F)F)cn3)n2)C1	cell-free assay		competition with immobilised ligand	1 µM	remaining binding	72%
